Ten compounds from ChEMBL document CHEMBL3352590, “How a β-D-glucoside side chain enhances binding affinity to thrombin of inhibitors bearing 2-chlorothiophene as P1 moiety: crystallography, fragment deconstruction study, and evaluation of antithrombotic properties” (J Med Chem, 2014) can be followed below.

In data set [1] the target is T1, Prothrombin (Bos taurus, UniProt P00735). The data set can be described thus: Inhibition of bovine thrombin assessed as reduction in hydrolysis of chromogenic substrate S-2238 by Cheng-Prusoff equation analysis.
Data set [2] deals with T2, Coagulation factor X (Homo sapiens, UniProt P00742). As to the kind of experiment: Inhibition of human factor10a assessed as reduction in hydrolysis of chromogenic substrate S-2765 by Cheng-Prusoff equation analysis. In short, it runs like this: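 Chromogenic assay at pH 8: 2 nM human fXa with 0.04 mM S-2765, or 0.41 U/mL bovine thrombin with 0.05 mM S-2238 (final). Enzyme preincubated with inhibitor (0.01−100 nM or 0.01−100 μM, ≤1% DMSO); substrate added, A405 followed 5 min.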

The target in data set [3] is T2, Coagulation factor X. As to the kind of experiment: Inhibition of human factor10a assessed as reduction in hydrolysis of chromogenic substrate S-2765 at 1 mM by Cheng-Prusoff equation analysis.
In data set [4] the target is Prothrombin (Bos taurus) (UniProt P00735). As to the kind of experiment: Inhibition of bovine thrombin assessed as reduction in hydrolysis of chromogenic substrate S-2238 at 1 mM by Cheng-Prusoff equation analysis.
Data set [5] has as its system Plasma. As to the kind of experiment: Anticoagulant activity in recombinant tissue factor and procoagulant phospholipids-stimulated human citrated plasma assessed as increase in time required to generate first traces of thrombin at 10 uM by fluorometry based calibrated automated thrombography. The data set is classed as functional, cell-free. The procedure, abridged:
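Pooled citrated human plasma spiked with test compound or vehicle (0.01−10 μM); clotting triggered by low tissue factor, phospholipids and calcium; thrombin generation followed by calibrated automated thrombography, 80 μL plasma preincubated 10 min at 37 °C. Lag-time = time to first traces of thrombin, expressed as percent of vehicle control plasma.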

Data set [6] can be described thus: Aqueous solubility in pH 7.4 0.05 M phosphate buffer by HPLC method. In kind it is physicochemical. In short, it runs like this:
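Excess solid (4−10 mg) in 0.05 M phosphate buffer pH 7.4 with 0.15 M KCl, shaken 1 h at 25 °C, then 15 min unshaken. Supernatant filtered and quantified by C18 HPLC (MeOH/0.05 M phosphate pH 4.5, UV 288 nm) against calibration curves of peak area.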

The test system of data set [7] is Plasma. The data set can be described thus: Anticoagulant activity in recombinant tissue factor and procoagulant phospholipids-stimulated human citrated plasma assessed as reduction in endogenous thrombin potential by fluorometry based calibrated automated thrombography. In kind it is functional, cell-free. The procedure, abridged:
(§1)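 Pooled citrated human plasma spiked with test compounds at 0.01−10 μM or vehicle; 80 μL plasma incubated 10 min at 37 °C; thrombin generation triggered by low tissue factor, phospholipids and calcium. Lag-time, thrombin peak and endogenous thrombin potential (area under curve) read by calibrated automated thrombography and expressed as percent of vehicle control.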

In data set [8] the test system is Plasma. As to the kind of experiment: Profibrinolytic activity in tissue factor-induced human plasma exposed to exogenous tissue plasminogen activator assessed as time needed to lyse 50% fibrin clot by turbidimetric assay. The data set is classed as functional, cell-free. In short, it runs like this:
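Turbidimetric clot lysis at 37 °C: citrated human plasma spiked with compound or vehicle, plus phospholipids, t-PA (40 ng/mL stock), Tris-NaCl pH 7.4 and TF; clotting started with CaCl2. A405 read each minute for 3 h; lysis time from clot formation to midpoint of turbid-to-clear transition, as percent of vehicle; three independent plasma samples.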

For data set [9], the target named is T1, Prothrombin. The data set can be described thus: Inhibition of bovine thrombin assessed as reduction in hydrolysis of chromogenic substrate S-2238 by Lineweaver-Burk analysis.
The nature of data set [10]: Lipophilicity, logKw of the compound by RP-HPLC method. The data set is classed as physicochemical. In short, it runs like this:
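RP-HPLC on C18 column at 25 °C, 1.0 mL/min, UV 288 nm; capacity factors k′ = (tR − t0)/t0 measured at MeOH volume fractions 0.8 to 0.4 in 0.05 steps; log k′w taken as the polycratic capacity factor.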

A short description of data set [11]: Stability in 0.05 M pH 7.4 phosphate buffer containing 0.15 M KCl assessed as unhydrolyzed compound after 4 hrs at 37 degC. The settings on record: read-out: Stability. In kind it is physicochemical. The procedure, abridged:
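10 mM acetonitrile stock diluted to 250 μM final in 0.05 M phosphate buffer pH 7.40 with 0.15 M KCl, 37 °C; samples withdrawn at t0 and fixed times, filtered and analysed by HPLC (UV 288 nm) for remaining unhydrolyzed compound.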

The subject of data set [12] is Plasma. The data set can be described thus: Anticoagulant activity in recombinant tissue factor and procoagulant phospholipids-stimulated human citrated plasma assessed as inhibition of thrombin peak by fluorometry based calibrated automated thrombography. The data set is classed as functional, cell-free. The procedure, abridged: as §1
Data set [13] deals with Plasma. The data set can be described thus: Anticoagulant activity in recombinant tissue factor and procoagulant phospholipids-stimulated human citrated plasma assessed as increase in time required to generate first traces of thrombin at 2 to 10 uM by fluorometry based calibrated automated thrombography. In kind it is functional, cell-free. In short, it runs like this:
as §1

The nature of data set [14]: Stability in human plasma assessed as unhydrolyzed compound after 4 hrs at 37 degC by HPLC method. The data set is classed as ADME, cell-free. Conditions: read-out: Stability. The procedure, abridged: (§2)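 10 mM ACN stock diluted to 250 μM final in preheated 37 °C human serum (lyophilized, reconstituted in water). Incubation stopped at fixed times with ice-cold ACN; remaining parent measured by HPLC; first-order half-life derived.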

Data set [15] addresses T2, Coagulation factor X. The data set can be described thus: Inhibition of human factor10a assessed as reduction in hydrolysis of chromogenic substrate S-2765 by Lineweaver-Burk analysis. The procedure, abridged: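 Human fXa fixed at 2 nM, S-2765 varied 25−200 μM, without or with inhibitor at four concentrations, pH 8, A405 initial rates; Lineweaver−Burk (1/v vs 1/[S]) plots used to assign inhibition type.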

The nature of data set [16]: Half life in human plasma at 37 degC by HPLC method. In kind it is ADME, cell-free. The procedure, abridged: as §2
[17] abbreviates: Homo sapiens, Plasma, read-out: IC50.
Where [18] appears, read: Homo sapiens, Plasma, read-out: EC50.

Converted amounts (≈) assume the structure as drawn. The source made the active and inactive calls. No cut-off for these calls is given here.

T2 sequence (P00742 41-179 limits assumed): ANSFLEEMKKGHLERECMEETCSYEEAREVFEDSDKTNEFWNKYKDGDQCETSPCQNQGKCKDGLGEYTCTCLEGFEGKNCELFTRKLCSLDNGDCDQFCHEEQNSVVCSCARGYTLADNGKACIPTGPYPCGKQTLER
T2 sequence (P00742 235-488 limits assumed): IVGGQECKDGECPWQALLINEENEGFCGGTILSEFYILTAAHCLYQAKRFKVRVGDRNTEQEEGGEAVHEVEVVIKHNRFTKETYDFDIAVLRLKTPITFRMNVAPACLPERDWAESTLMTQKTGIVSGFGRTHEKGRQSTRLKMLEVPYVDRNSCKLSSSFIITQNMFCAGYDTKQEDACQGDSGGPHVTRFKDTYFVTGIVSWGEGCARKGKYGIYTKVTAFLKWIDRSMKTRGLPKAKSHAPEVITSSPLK

Take `Nc1c(OCCCO[C@@H]2O[C@H](CO)[C@@H](O)[C@H](O)[C@H]2O)cccc1OCc1cc(-c2ccc(Cl)s2)on1`: the Ki came out at 133000 nM in [1] and 6900 nM in [2].
Take `CC(C)N1CCC(C(=O)Nc2ccccc2)CC1`: the inhibition in data set [3] worked out at 13%; in data set [4], 16%.
Regarding `CC(C)N1CCC(C(=O)Nc2c(OCCCO[C@@H]3O[C@H](CO)[C@@H](O)[C@H](O)[C@H]3O)cccc2OCc2cc(-c3ccc(Cl)s3)on2)CC1`, the fold change (FC) in [5] was 15. The solubility in data set [6] worked out at 7330 µM (≈ 5100 µg/mL). Also, the inhibition constant (Ki) stood at 100 nM in data set [1], 96 nM in data set [9], 0.09 nM in data set [2] and 0.87 nM in data set [15]. Also, the concentration for half-maximal inhibition (IC50) was 3400 nM in [7] (setting [17]) and 300 nM in data set [12]. For the same compound, the EC50 in [8] (setting [18]) was determined as 300 nM. Further, the logKw in data set [10] is 3.07. Further, the remaining at 4 h in data set [11] and in data set [14] was > 90% in each case. Moreover, in data set [13], the result was Active.
For `CC(=O)OC[C@H]1O[C@@H](OCCCOc2cccc(OCc3cc(-c4ccc(Cl)s4)on3)c2NC(=O)C2CCN(C(C)C)CC2)[C@H](OC(C)=O)[C@@H](OC(C)=O)[C@@H]1OC(C)=O`, the fold change (FC) in data set [5] turned out to be 9. In addition, the half-life in data set [16] was 2.8 h. For the same compound, the solubility in [6] was < 1 µM. Moreover, the Ki in data set [1] was 160 nM; in data set [2], 0.25 nM. For the same compound, the values for the half-maximal inhibitory concentration (IC50) in data set [7] (setting [17]) and in data set [12] were 10000 nM and 1200 nM, respectively. Besides, the EC50 in [8] (setting [18]) worked out at 1800 nM. In addition, the logKw in data set [10] was found to be 5.07. In data set [11], the remaining at 4 h was > 90%. In addition, in data set [13], the outcome was Active.
As for `COc1ccccc1NC(=O)C1CCN(C(C)C)CC1`, the values for the inhibition in data set [3] and in data set [4] were 16% and 0%, respectively.
In the case of `CC1CNc2c(cccc2S(=O)(=O)N[C@@H](CCCNC(=N)N)C(=O)N2CC[C@@H](C)C[C@@H]2C(=O)O)C1` (stereo not given in full) [ARGATROBAN], the IC50 in data set [7] (setting [17]) came to 2400 nM; in data set [12], 1900 nM. In addition, in [8] (setting [18]), the EC50 is 600 nM.
As for `Nc1c(OCCCO)cccc1OCc1cc(-c2ccc(Cl)s2)on1`, the values for the Ki in data set [1] and in data set [2] were 29800 nM and 18300 nM, respectively.
Consider `Nc1ccccc1OCc1cc(-c2ccc(Cl)s2)on1`, for which the results for the Ki in data set [1] and in data set [2] were 31000 nM and 11600 nM, respectively.
As to `CC(C)N1CCC(C(=O)Nc2ccccc2OCCCO[C@@H]2[C@@H](O)[C@H](O)[C@@H](CO)O[C@H]2O)CC1`, the figures for the inhibition in [3] and in [4] were 14% and 28%, respectively.
For `CC(C)N1CCC(C(=O)Nc2ccccc2OCc2cc(-c3ccc(Cl)s3)on2)CC1`, the fold change (FC) in [5] worked out at 3. The compound also registered a solubility in data set [6] of 530 µM (≈ 244 µg/mL). Besides, the half-inhibitory concentration (IC50) entry in [7] is “Not Active”; in [12] it was 10000 nM. Besides, in [8], the concentration for a half-maximal effect (EC50) result is given as “Not Active”. Further, the results for the inhibitory constant (Ki) in [2] and in data set [15] were 0.6 nM and 0.11 nM, respectively. Besides, the logKw in data set [10] worked out at 3.49. In addition, the remaining at 4 h in [11] and in [14] was > 90% in each case. Also, in data set [13], the result was Active.
